Five compounds from ChEMBL document CHEMBL1137246, “Horseradish peroxidase inhibition and antioxidant activity of ebselen and related organoselenium compounds” (Bioorg Med Chem Lett, 2006) can be followed below.

The structures appear in SMILES notation. Active and inactive are the calls of the source. The calls are words filed in the database; no cut-off is given here. Bounds are passed on as bounds.

Assay [1] in a line: Glutathione peroxidase activity assessed by GSH-GSSG coupled assay. It is filed as functional. The essentials: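 GPx-like activity measured by GSH–GSSG coupled assay: glutathione reductase 0.3 U/ml, NADPH 0.25 mM, GSH 0.5–6 mM, compound 0.025 mM (in methanol, 2% in buffer), H2O2 1 mM substrate. NADPH loss at 340 nm fitted to an exponential; initial rates from ε 6220 M-1 cm-1, corrected for uncatalysed H2O2–GSH reaction. Km and Vmax from Lineweaver–Burk plots.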

Assay [2] is described as follows: Inhibition of horseradish peroxidase by spectrophotometric method. Also noted: species or system Armoracia rusticana. The procedure, abridged:
(§1)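 HRP (70 nM) with ABTS2- as substrate, with or without selenium compound at 0.06–0.1 mM. Reaction started by adding H2O2. Initial rates taken from the absorbance change at 645 nm (ABTS radical cation). Activity without compound set to 100%.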

The nature of assay [3]: Effect on gamma irradiation-induced TBARS formation in liposomes at 50 uM. It counts as functional. The essentials: (§2)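 Liposomal suspensions, N2O/O2-purged, pH 7.4 phosphate buffer, exposed to a constant 280 Gy γ-dose (Fricke dosimetry). Peroxidation followed as TBARS with compound at 0.025–0.150 mM. IC50 is the concentration giving 50% inhibition of lipid peroxidation.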

A further assay has as its system Armoracia rusticana. As to the kind of experiment: Inhibition of horseradish peroxidase at 100 uM. The essentials: as §1
The nature of assay [4]: Inhibition of gamma radiation-induced lipid peroxidation in liposomes. It counts as functional. The procedure, abridged: as §2
A short description of assay [5]: Antioxidant activity assessed by singlet oxygen quenching ability. It counts as functional.
Assay [6] can be described thus: Inhibition of gamma radiation-induced lipid peroxidation in liposomes at 200 uM. It is filed as functional.
A short description of assay [7]: Antioxidant activity assessed by singlet oxygen quenching ability at 1mM. It counts as functional.

A word on the Km: it is the concentration of substrate that gives half-maximal velocity. Broadly, the IC50 is the concentration at which inhibition is half-maximal. Higher therefore signals a need for much substance. A word on the inhibition: it is the share of the control response that was lost under treatment. Consider `O=C(Nc1ccccc1)c1ccccc1[Se]Cc1ccccc1`, for which the Km in assay [1] came out at 2.2 mM. In addition, the half-maximal inhibitory concentration (IC50) is greater than 100 µM in assay [2] and 75 µM in assay [4]. The result in assay [3] (Liposome) and in assay [5] was Active. For the same compound, the inhibition in the assay on Armoracia rusticana stood at 33.1%.
For the compound `C[Se]c1ccccc1C(=O)Nc1ccccc1`, the Michaelis-Menten constant (Km) in assay [1] came out at 5.25 mM. The IC50 in assay [2] was greater than 100 µM; in assay [4], 100 µM. In addition, the result in assay [3] (Liposome) and in assay [5] was Active. Moreover, the inhibition with Armoracia rusticana is 25.5%.
For the compound `O=C(Nc1ccccc1)c1ccccc1[Se][Se]c1ccccc1C(=O)Nc1ccccc1` [EBSELEN DISELENIDE], in assay [6], the inhibition is 19%. The compound further returned a 50% inhibitory concentration (IC50) in assay [2] of 50 µM. Besides, in assay [3] (Liposome), the outcome was Active. Further, in assay [7], the outcome was inactive.
With `O=C(Nc1ccccc1)c1ccccc1[Te][Te]c1ccccc1C(=O)Nc1ccccc1` [EBSELEN DITELLURIDE], in assay [1], the Michaelis-Menten constant (Km) is 2.3 mM. Moreover, the results for the IC50 in assay [2] and in assay [4] were 17.3 µM and 175 µM, respectively. Also, the result in assay [3] (Liposome) and in assay [5] was Active.
On to `O=c1c2ccccc2[se]n1-c1ccccc1` [EBSELEN], for which the Km in assay [1] turned out to be 13.2 mM. Besides, the half-maximal inhibitory concentration (IC50) in assay [2] is 16.9 µM; in assay [4], 25 µM. Besides, the outcome in assay [3] and in assay [5] was Active.
